Source: ChEMBL document CHEMBL4049428, “Exploring Derivatives of Quinazoline Alkaloid l-Vasicine as Cap Groups in the Design and Biological Mechanistic Evaluation of Novel Antitumor Histone Deacetylase Inhibitors” (J Med Chem, 2017)
pIC50: −log10 of the molar value. Calls of active or inactive are those of the source. The rule behind the calls is not given here.

Key:
[1] = species: Homo sapiens; experiment: Inhibition of HDAC in human HeLa nuclear extract up to 2 uM using Boc-Lys(Ac)-AMC as substrate measured after 30 mins by fluorometric analysis
[2] = system: MIA PaCa-2; experiment: Cytotoxicity against human MIAPaCa2 cells assessed as growth inhibition at 10 uM after 48 hrs by MTT assay; format: functional; details: MIA PaCa-2, 48 h, read-out: GI
Method in brief: (§1)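 MTT assay, 48 h exposure; adherent lines seeded 12 h and suspension lines 4 h before compound. Media: RPMI-1640/10% FCS (THP-1, HL-60, Colo-205, Caco-2, A549), DMEM/10% FCS (A549, MIAPaCa-2, MCF-7). MTT 4 h, formazan dissolved in DMSO, absorbance 570 nm. Mean ± S.D of three experiments in triplicate; SAHA 5 µM reference.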

[3] = system: HL-60; experiment: Cytotoxicity against human HL60 cells assessed as growth inhibition at 10 uM after 48 hrs by MTT assay; format: functional; details: HL-60, 48 h, read-out: GI; method in brief: as §1
[4] = system: THP-1; experiment: Cytotoxicity against human THP1 cells assessed as growth inhibition at 10 uM after 48 hrs by MTT assay; format: functional; details: THP-1, 48 h, read-out: GI; method in brief: as §1
[5] = system: COLO 205; experiment: Cytotoxicity against human COLO205 cells assessed as growth inhibition at 10 uM after 48 hrs by MTT assay; format: functional; details: COLO 205, 48 h, read-out: GI; method in brief: as §1
[6] = system: A549; experiment: Cytotoxicity against human A549 cells assessed as growth inhibition at 10 uM after 48 hrs by MTT assay; format: functional; details: A549, 48 h, read-out: GI; method in brief: as §1
[7] = system: Caco-2; experiment: Cytotoxicity against human Caco2 cells assessed as growth inhibition at 10 uM after 48 hrs by MTT assay; format: functional; details: Caco-2, 48 h, read-out: GI; method in brief: as §1
[8] = system: PC-3; experiment: Cytotoxicity against human PC3 cells assessed as growth inhibition at 10 uM after 48 hrs by MTT assay; format: functional; details: PC-3, 48 h, read-out: GI
[9] = system: MOLT-4; experiment: Cytotoxicity against human MOLT4 cells assessed as growth inhibition at 10 uM after 48 hrs by MTT assay; format: functional; details: MOLT-4, 48 h, read-out: GI
[10] = system: MCF7; experiment: Cytotoxicity against human MCF7 cells assessed as growth inhibition at 10 uM after 48 hrs by MTT assay; format: functional; details: MCF7, 48 h, read-out: GI; method in brief: as §1
[11] = system: P388; experiment: Antitumor activity against mouse P388 cells implanted in CDF1 mouse assessed as increase in median survival time at 20 mg/kg, ip administered for 9 consecutive days; format: functional, organism-based
Method in brief: (§2)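 P388 leukemia cells were harvested from 6–7-day-old ascites grown in the peritoneum of female DBA/2 mice. Female CDF1 mice (18–23 g) received 5×10^5 cells i.p. on day 0. Next day they were randomized into groups of 7 and dosed i.p. daily for 9 consecutive days; controls got 0.2 ml normal saline. Mortality was followed to day 18, with median survival time and %T/C calculated.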

[12] = system: MOLT-4; experiment: Induction of mitochondrial membrane potential loss in human MOLT4 cells assessed as intact mitochondrial membrane potential at 1 uM measured after 48 hrs by Rh123 dye-based flow cytometric analysis (reference value: 90.4%); format: functional
Method in brief: (§3)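 Cells seeded in 6-well plates 2-4 h, then 48 h with compound; Rh-123 1 µM added for the final half hour; cells centrifuged, washed twice in PBS, resuspended in PBS, and Ψm loss quantified by flow cytometry as percentage of cells.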

[13] = system: MOLT-4; experiment: Induction of mitochondrial membrane potential loss in human MOLT4 cells at 1 uM measured after 48 hrs by Rh123 dye-based flow cytometric analysis (reference value: 9.6%); format: functional; method in brief: as §3
[14] = system: P388; experiment: Antitumor activity against mouse P388 cells implanted in CDF1 mouse assessed as increase in median survival time at 50 mg/kg, ip administered for 9 consecutive days; format: functional; method in brief: as §2
[15] = system: MIA PaCa-2; experiment: Cytotoxicity against human MIAPaCa2 cells assessed as growth inhibition after 48 hrs by MTT assay; format: functional, cell-based; details: MIA PaCa-2, 48 h; method in brief: as §1
[16] = system: HL-60; experiment: Induction of mitochondrial membrane potential loss in human HL60 cells assessed as intact mitochondrial membrane potential at 1 uM measured after 48 hrs by Rh123 dye-based flow cytometric analysis (reference value: 91.3%); format: functional; method in brief: as §3
[17] = system: HL-60; experiment: Induction of mitochondrial membrane potential loss in human HL60 cells at 1 uM measured after 48 hrs by Rh123 dye-based flow cytometric analysis (reference value: 5.6%); format: functional; method in brief: as §3

Structure (SMILES): O=C(CCCCCCC(=O)N[C@H]1CCN(Cc2ccccc2)C1)NO
- inhibition [1]: inactive

Structure (SMILES): O=C(CCCCCCCC(=O)Nc1ccccc1CN1CC[C@H](O)C1)NO
- inhibition of growth at 10 µM [2]: 2%
- inhibition [1]: Active
- inhibition of growth at 10 µM [3]: 6%
- inhibition of growth at 10 µM [4]: 17%
- inhibition of growth at 10 µM [5]: 7%
- inhibition of growth at 10 µM [6]: 5%
- inhibition of growth at 10 µM [7]: 5%
- inhibition of growth at 10 µM [8]: 12%
- inhibition of growth at 10 µM [9]: 30%
- inhibition of growth at 10 µM [10]: 3%

Structure (SMILES): O=C(CCCCC(=O)Nc1ccccc1CN1CC[C@H](O)C1)NO
- inhibition of growth at 10 µM [2]: 12%
- inhibition [1]: Active
- inhibition of growth at 10 µM [3]: 29%
- inhibition of growth at 10 µM [4]: 37%
- inhibition of growth at 10 µM [5]: 22%
- inhibition of growth at 10 µM [6]: 19%
- inhibition of growth at 10 µM [7]: 31%
- inhibition of growth at 10 µM [8]: 15%
- inhibition of growth at 10 µM [9]: 38%
- inhibition of growth at 10 µM [10]: 26%

Structure (SMILES): O=C(CCCC(=O)Nc1ccccc1CN1CC[C@H](O)C1)NO
- inhibition of growth at 10 µM [2]: 4%
- inhibition [1]: Active
- inhibition of growth at 10 µM [3]: 3%
- inhibition of growth at 10 µM [4]: 3%
- inhibition of growth at 10 µM [5]: 26%
- inhibition of growth at 10 µM [6]: 5%
- inhibition of growth at 10 µM [7]: 1%
- inhibition of growth at 10 µM [8]: 2%
- inhibition of growth at 10 µM [9]: 27%
- inhibition of growth at 10 µM [10]: 5%

Structure (SMILES): O=C(CCCCCCCC(=O)N[C@H]1CCN(Cc2ccccc2)C1)NO
- inhibition [1]: inactive

Structure (SMILES): O=c1[nH]cc(F)c(=O)[nH]1
- Activity [11]: Active

Structure (SMILES): O=C(CCCCCCCC(=O)N[C@@H]1CCN(Cc2ccccc2)C1)NO
- inhibition [1]: inactive

Structure (SMILES): O=C(CCCCCCC(=O)Nc1ccccc1)NO [VORINOSTAT]
- Activity [12]: 71.6%
- Activity [13]: 28.4%
- Activity [14]: Active
- pIC50 [15]: 5.66
- Activity [16]: 75.6%
- Activity [17]: 12.9%

Structure (SMILES): O=C(CCCC(=O)N[C@@H]1CCN(Cc2ccccc2)C1)NO
- inhibition [1]: inactive

Structure (SMILES): O=C(CCCC(=O)N[C@H]1CCN(Cc2ccccc2)C1)NO
- inhibition [1]: inactive

Structure (SMILES): O=C(CCCCC(=O)N[C@H]1CCN(Cc2ccccc2)C1)NO
- inhibition [1]: inactive

Structure (SMILES): O=C(CCCCC(=O)N[C@@H]1CCN(Cc2ccccc2)C1)NO
- inhibition [1]: inactive

Structure (SMILES): O=C(CCCCCCC(=O)N[C@@H]1CCN(Cc2ccccc2)C1)NO
- inhibition [1]: inactive
